Data reported in ChEMBL document CHEMBL4680071, “Structure guided generation of thieno[3,2-d]pyrimidin-4-amine Mycobacterium tuberculosis bd oxidase inhibitors” (RSC Med Chem, 2021).

assay: Inhibition of cytochrome-bd oxidase in Mycobacterium bovis BCG assessed as replicating ATP by measuring ATP depletion incubated for 15 hrs in presence of Q203 by BacTiter-Glo luminescence assay; set-up: species or system Mycobacterium tuberculosis variant bovis BCG
Procedure, shortened: (§1)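 Cultures grown in Middlebrook 7H9 with 0.05% Tween 80, 0.5% glycerol, BSA fraction V, D-glucose and NaCl. Cells pelleted, resuspended in glycerol-free medium at about 10^7 CFU/mL, added to compound dilutions. Plates incubated 15 h at 37°C. BacTiter-Glo reagent added, luminescence read after 12 min to give ATP level. IC50 from curve fitting.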

**Q.** For CN(C)c1ccc(CCNc2ncnc3ccsc23)cc1, which IC50 is on record?
**A.** 38.9 mM

**Q.** With Clc1ccc(CCNc2ncnc3ccsc23)cc1 as the molecule, how does the IC50 read?
**A.** 30.4 mM

**Q.** Which IC50 does the source give for Cc1ccc(CCNc2ncnc3ccsc23)cc1 here?
**A.** 40.4 mM

**Q.** For FC(F)(F)Oc1ccc(Nc2ncnc3ccsc23)cc1, which IC50 is on record?
**A.** 22.9 mM

**Q.** Which IC50 does the source give for FC(F)(F)c1ccc(Oc2ccc(Nc3ncnc4ccccc34)cc2)cc1 here?
**A.** 0.8 mM

**Q.** For FS(F)(F)(F)(F)c1ccc(CCNc2ncnc3ccsc23)cc1, which IC50 is on record?
**A.** 27.1 mM

**Q.** For FC(F)(F)Oc1ccc(CCNc2ncnc3ccsc23)cc1, which IC50 is on record?
**A.** 12.6 mM

**Q.** For FC(F)(F)Oc1ccc(CNc2ncnc3ccsc23)cc1, which IC50 is on record?
**A.** 38.1 mM

**Q.** With c1ccc(CCNc2ncnc3ccsc23)cc1 as the molecule, how does the IC50 read?
**A.** 43.3 mM

**Q.** Which IC50 does the source give for COc1nc2ccc(Br)cc2cc1[C@@H](c1ccccc1)[C@@](O)(CCN(C)C)c1cccc2ccccc12 [BEDAQUILINE] here?
**A.** 0.09 mM

**Q.** With Clc1ccc(CCNc2ncnc3ccsc23)cc1Cl as the molecule, how does the IC50 read?
**A.** 25.6 mM

**Q.** With COc1ccc(CCNc2ncnc3sccc23)cc1 as the molecule, how does the IC50 read?
**A.** > 0.05 mM

**Q.** Which IC50 does the source give for CC(C)(C)c1ccc(CCNc2ncnc3ccsc23)cc1 here?
**A.** 5.8 mM

**Q.** Which IC50 does the source give for FC(F)(F)c1cccc(CCNc2ncnc3ccsc23)c1 here?
**A.** 25.6 mM

**Q.** Which IC50 does the source give for FC(F)(F)c1ccccc1CCNc1ncnc2ccsc12 here?
**A.** 12.4 mM

**Q.** Which IC50 does the source give for FC(F)(F)c1ccc(CCNc2ncnc3ccsc23)cc1 here?
**A.** 33.1 mM

**Q.** With COc1ccc(CCNc2ncnc3ccsc23)cc1 as the molecule, how does the IC50 read?
**A.** 42.8 mM

assay: Inhibition of cytochrome-bd oxidase in Mycobacterium bovis BCG assessed as replicating ATP by measuring ATP depletion incubated for 15 hrs in absence of Q203 by BacTiter-Glo luminescence assay; set-up: species or system Mycobacterium tuberculosis variant bovis BCG; procedure, shortened: as §1

**Q.** With CN(C)c1ccc(CCNc2ncnc3ccsc23)cc1 as the molecule, how does the IC50 read?
**A.** > 50 mM

**Q.** Which IC50 does the source give for Clc1ccc(CCNc2ncnc3ccsc23)cc1 here?
**A.** > 50 mM

**Q.** Which IC50 does the source give for Cc1ccc(CCNc2ncnc3ccsc23)cc1 here?
**A.** > 50 mM

**Q.** Which IC50 does the source give for FC(F)(F)Oc1ccc(Nc2ncnc3ccsc23)cc1 here?
**A.** > 50 mM

**Q.** With FC(F)(F)c1ccc(Oc2ccc(Nc3ncnc4ccccc34)cc2)cc1 as the molecule, how does the IC50 read?
**A.** > 50 mM

**Q.** Which IC50 does the source give for FS(F)(F)(F)(F)c1ccc(CCNc2ncnc3ccsc23)cc1 here?
**A.** > 50 mM

**Q.** With FC(F)(F)Oc1ccc(CCNc2ncnc3ccsc23)cc1 as the molecule, how does the IC50 read?
**A.** > 50 mM

**Q.** For FC(F)(F)Oc1ccc(CNc2ncnc3ccsc23)cc1, which IC50 is on record?
**A.** > 50 mM

**Q.** For c1ccc(CCNc2ncnc3ccsc23)cc1, which IC50 is on record?
**A.** > 50 mM

**Q.** Which IC50 does the source give for COc1nc2ccc(Br)cc2cc1[C@@H](c1ccccc1)[C@@](O)(CCN(C)C)c1cccc2ccccc12 [BEDAQUILINE] here?
**A.** 0.17 mM

**Q.** For Clc1ccc(CCNc2ncnc3ccsc23)cc1Cl, which IC50 is on record?
**A.** > 50 mM

**Q.** For CC(C)(C)c1ccc(CCNc2ncnc3ccsc23)cc1, which IC50 is on record?
**A.** > 50 mM

**Q.** With FC(F)(F)c1cccc(CCNc2ncnc3ccsc23)c1 as the molecule, how does the IC50 read?
**A.** > 50 mM

**Q.** Which IC50 does the source give for FC(F)(F)c1ccccc1CCNc1ncnc2ccsc12 here?
**A.** > 50 mM

**Q.** For FC(F)(F)c1ccc(CCNc2ncnc3ccsc23)cc1, which IC50 is on record?
**A.** > 50 mM

**Q.** With COc1ccc(CCNc2ncnc3ccsc23)cc1 as the molecule, how does the IC50 read?
**A.** > 50 mM
